Compound activity: PubChem BioAssay, several laboratories
Shown are actives, neighbours in structure and some others; about 1.5% of the full set was active somewhere.
UBC13 inh: human UBC13 polyubiquitination inhibition | UBC13 polyubiquitin chain formation, TR-FRET | 330,000 compounds, 0.47% hits | P61088 | inhibition, % at 20 µM; in the data active means inhibition above about 45%, passing the limit was not always enough
Target sequence (P61088 whole entry, looked up): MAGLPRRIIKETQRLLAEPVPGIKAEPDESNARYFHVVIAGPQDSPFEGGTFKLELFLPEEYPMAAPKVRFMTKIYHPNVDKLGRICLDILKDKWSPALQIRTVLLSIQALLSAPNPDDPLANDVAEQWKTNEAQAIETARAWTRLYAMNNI
PREPL inh: inhibitors of human prolyl oligopeptidase-like enzyme PREPL; recombinant PREPL, fluorescence polarization activity-based probe; inhibition, % at 5.96 µM; 320,000 compounds, 0.68% hits; AID 2751
UCH37 DUB inh: human UCH37 deubiquitinating enzyme inhibition; purified proteasome/UCH37, Ub-AMC cleavage fluorescence; inhibition, % (no concentration beside the values); Q9Y5K5; 330,000 compounds, 0.33% hits;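 active means mean inhibition over replicate wells above about 20%, limit read from the data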
Target sequence (Q9Y5K5 whole entry, looked up): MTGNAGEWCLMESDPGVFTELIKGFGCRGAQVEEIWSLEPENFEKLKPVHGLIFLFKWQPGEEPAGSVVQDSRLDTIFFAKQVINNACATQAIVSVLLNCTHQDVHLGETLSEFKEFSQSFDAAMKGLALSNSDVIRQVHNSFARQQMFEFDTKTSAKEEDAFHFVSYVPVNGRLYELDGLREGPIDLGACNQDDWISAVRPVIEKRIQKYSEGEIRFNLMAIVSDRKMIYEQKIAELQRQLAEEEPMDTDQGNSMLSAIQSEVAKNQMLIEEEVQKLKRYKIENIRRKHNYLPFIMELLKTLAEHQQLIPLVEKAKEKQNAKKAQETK
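Material: human UCH37 enzyme supplied as purified proteasome complex. Measure: % inhibition of Ub-AMC cleavage fluorescence. Medium: pH 7.4 Tris-HCl (50 mM) with ovalbumin, ATP-MgCl2, DTT. Times: 30 min preincubation with enzyme, 25 min cleavage at room temperature. Detection: AMC fluorescence intensity at 355/460 nm.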
Apaf-1 inh: human Apaf-1 inhibition; inhibition, % at 20 µM; reconstituted apoptosome caspase-3 activity, DEVD-Rh110 fluorescence; 330,000 compounds, 0.71% hits; active means inhibition of at least 40% at 20 µM
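Medium: Hepes buffer, pH 7.5 / System: biochemical Apaf-1 apoptosome reconstitution / Measured by: Rh110 fluorescence, excitation 480 nm, emission 540 nm / Times: compound with Apaf-1, dATP, procaspase-3 30 min, then 50 min reaction, room temperature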
PREPL confirm: human PREPL inhibition, confirmation. 2,000 compounds, 67% hits. shares compounds with PREPL inh. recombinant PREPL, fluorescence polarization activity probe. AID 2803. inhibition, % at 5.96 µM
A number is an active result. Unless noted, no stated cut-off is given here; in the data, active means inhibition above about 43%; inactive means the rest.

What do the screens show for `COCc1c(C(=O)NN=CC2CC=CCC2)nnn1-c1nonc1N` (stereo not drawn)?
UCH37 DUB inh: inactive

How did COc1ccc(NC(=O)CSCCc2ccccn2)cc1OC do in these assays?
UBC13 inh: inactive; PREPL inh: inactive; UCH37 DUB inh: inactive; Apaf-1 inh: inactive

Results for Nc1nccnc1C(=O)NN=Cc1ccco1 ?
UCH37 DUB inh: inactive

How did CCn1c(=O)c(C(=O)Nc2ccc(C)cc2C)c(O)c2ccccc21 do in these assays?
UBC13 inh: inactive; PREPL inh: 47; UCH37 DUB inh: inactive; Apaf-1 inh: inactive; PREPL confirm: inactive

How did CCCN1CCc2c(sc(NC(=S)NC(=O)c3ccccc3)c2C#N)C1 do in these assays?
UBC13 inh: inactive; PREPL inh: 61; UCH37 DUB inh: inactive; Apaf-1 inh: inactive; PREPL confirm: inactive

How did Nc1c(S(=O)(=O)O)cc(NC(=O)c2ccccc2)c2c1C(=O)c1ccccc1C2=O do in these assays?
UBC13 inh: inactive; PREPL inh: 65; UCH37 DUB inh: 33; Apaf-1 inh: inactive; PREPL confirm: 55

How did COc1cccc(/C=N/Nc2ccc([N+](=O)[O-])cn2)c1O do in these assays?
UBC13 inh: inactive; PREPL inh: 56; Apaf-1 inh: inactive; PREPL confirm: inactive

Results for O=C(NN=C/C=C/c1ccccc1[N+](=O)[O-])c1cccs1 ?
UCH37 DUB inh: inactive

What do the screens show for `CCOc1ccc(C(C)=NNC(=O)Cn2nc([N+](=O)[O-])cc2C)cc1`?
UCH37 DUB inh: inactive

How did COc1cc2nc(Nc3ccc(C)c(C)c3)nc(N)c2cc1OC do in these assays?
UBC13 inh: inactive; PREPL inh: 52; UCH37 DUB inh: inactive; Apaf-1 inh: inactive; PREPL confirm: 51

Results for O=C(O)c1ccccc1NS(=O)(=O)c1ccc(NN=Cc2cccc(Cl)c2)c([N+](=O)[O-])c1 ?
UBC13 inh: inactive; PREPL inh: 53.4; UCH37 DUB inh: inactive; Apaf-1 inh: inactive; PREPL confirm: 44.7

What do the screens show for `CC(C)=CCC/C(C)=C/CNC(=O)CC1C[C@H](C(=O)N2CCOCC2)[C@@]2(C)c3[nH]c4ccccc4c3CCN2C1=O` (stereo partly drawn)?
UBC13 inh: inactive; PREPL inh: 57; UCH37 DUB inh: inactive; Apaf-1 inh: inactive; PREPL confirm: inactive

What do the screens show for `COc1ccc(Cn2nnc3ccccc32)cc1`?
UBC13 inh: inactive; PREPL inh: 50.1; Apaf-1 inh: inactive; PREPL confirm: inactive

Results for Cc1c(C#N)c(O)n(C)c(=O)c1N=Nc1ccc(S(N)(=O)=O)cc1 ?
UCH37 DUB inh: inactive

How did COc1ccc(C(CCN2CCN(c3ccccc3)CC2)c2c(OC)cc(OC)c3c(-c4ccccc4)cc(=O)oc23)cc1 (stereo not drawn) do in these assays?
UBC13 inh: inactive; PREPL inh: inactive; UCH37 DUB inh: inactive; Apaf-1 inh: inactive

How did Cc1ccc([N+](=O)[O-])c(C(=O)NN=Cc2cccs2)c1 do in these assays?
UCH37 DUB inh: inactive

What do the screens show for `CC1(C)N=C(C=NO)C=[N+]1[O-]`?
UCH37 DUB inh: inactive

How did COc1ccc(CC(=O)NN=C(C)c2cccs2)cc1OC do in these assays?
UCH37 DUB inh: inactive

What do the screens show for `CC(=NNC(=O)c1nn(C)cc1Br)c1cccc(NC(=O)c2ccncc2)c1`?
UCH37 DUB inh: inactive

Results for CCC1C(=O)N=C(SCC(=O)Nc2cccc3ccccc23)NC1=O (stereo not drawn) ?
UBC13 inh: inactive; PREPL inh: inactive; UCH37 DUB inh: inactive; Apaf-1 inh: inactive

Results for COc1ccc2[nH]c3c(=O)n(N=Cc4ccc(OC)c(CN5CCCC5)c4)c(C)nc3c2c1 ?
UCH37 DUB inh: inactive

Results for c1ccc(CNc2nc(-c3ccccc3)nc3ccccc23)cc1 ?
UBC13 inh: inactive; PREPL inh: inactive; UCH37 DUB inh: inactive; Apaf-1 inh: inactive

Results for Cc1ccc(C(=O)O)cc1[N+](=O)[O-] ?
UBC13 inh: inactive; PREPL inh: inactive; UCH37 DUB inh: inactive; Apaf-1 inh: inactive

Results for Cc1nc2cc(N)ccc2n1C1CCCCC1 ?
UBC13 inh: inactive; PREPL inh: 48.8; UCH37 DUB inh: inactive; Apaf-1 inh: inactive; PREPL confirm: inactive

How did O=c1oc2c3c4c(cc2c(C(F)(F)F)c1CCN1CCOCC1)CCCN4CCC3 do in these assays?
UBC13 inh: inactive; PREPL inh: 55; UCH37 DUB inh: inactive; Apaf-1 inh: inactive; PREPL confirm: 61

How did COCCCNC(=O)c1c(NC(=O)c2cccs2)sc2c1CCCC2 do in these assays?
UBC13 inh: inactive; PREPL inh: 44; UCH37 DUB inh: inactive; Apaf-1 inh: inactive; PREPL confirm: inactive

Results for Cc1ccccc1C1CC(c2ccc(F)cc2)Nc2nc(N)nn21 (stereo not drawn) ?
UBC13 inh: inactive; PREPL inh: 43.9; UCH37 DUB inh: inactive; Apaf-1 inh: inactive; PREPL confirm: inactive

What do the screens show for `CN(C)c1ccc(CNc2ccc3c(c2)ncn3C(C)(C)C)cc1`?
UBC13 inh: inactive; PREPL inh: 43; UCH37 DUB inh: inactive; Apaf-1 inh: inactive; PREPL confirm: inactive

Results for O=C(N/N=C1\CCCc2c1[nH]c1ccc(Cl)cc21)c1ccncc1 ?
UBC13 inh: inactive; PREPL inh: 45; Apaf-1 inh: inactive; PREPL confirm: 55

What do the screens show for `OC(CNCc1ccccc1)Cn1ccc2ccccc21` (stereo not drawn)?
UBC13 inh: inactive; PREPL inh: inactive; UCH37 DUB inh: inactive; Apaf-1 inh: inactive

What do the screens show for `Cc1ccc(CNC(=O)c2ccc3c(=O)[nH]c4c(C(=O)NCC5CCCO5)sc(=S)n4c3c2)cc1` (stereo not drawn)?
UBC13 inh: inactive; PREPL inh: 44; UCH37 DUB inh: inactive; Apaf-1 inh: inactive; PREPL confirm: 46

Results for N#Cc1nc(/C=C/c2ccccc2)oc1NCCCN1CCOCC1 ?
UBC13 inh: inactive; PREPL inh: 47; UCH37 DUB inh: inactive; Apaf-1 inh: inactive; PREPL confirm: inactive

What do the screens show for `CN1CCN(c2ccccc2/C=N/NC(=O)c2cccnc2)CC1`?
UBC13 inh: inactive; PREPL inh: inactive; Apaf-1 inh: inactive

Results for O=C(CCN1CCCCC1)NN=Cc1ccc(Br)cc1 ?
UCH37 DUB inh: inactive

Results for CC(=O)c1ccc(N2CCN(S(=O)(=O)c3ccc4c(c3)CC(=O)N4)CC2)cc1 ?
UBC13 inh: inactive; PREPL inh: inactive; UCH37 DUB inh: inactive; Apaf-1 inh: inactive

Results for Cc1nc2ccccc2c(=O)n1N=Cc1ccccc1OC(F)F ?
UCH37 DUB inh: inactive
